Data on 39 molecules can be found in ChEMBL document CHEMBL3351678, “Benzoquinones as inhibitors of botulinum neurotoxin serotype A” (Bioorg Med Chem, 2014).

The target of test [1] is T1, Botulinum neurotoxin type A (Clostridium botulinum, UniProt P0DPI0). Briefly: Competitive inhibition of recombinant Clostridium botulinum neurotoxin serotype A light chain assessed as [13C]-labeled 9-mer cleavage product formation using 66-mer substrate after 25 mins by LC-MS method. Put shortly: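 66-mer SNAP-25 substrate (5 µM) cleaved by recombinant BoNT/A LC (0.8 nM) in 40 mM HEPES pH 7.4 for 25 min. Quenched with 20% TFA. 13C-labelled 9-mer internal standard added, and cleavage product quantified by LCMS relative to it. IC50 derived from initial velocities using the rearranged IC50 equation.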

In test [2] the target is Botulinum neurotoxin type A (Clostridium botulinum) (UniProt P0DPI0). Briefly: Inhibition of recombinant Clostridium botulinum neurotoxin serotype A light chain assessed as Kinact to KI ratio at 50 uM after 1.5 hrs by SNAPtide FRET based assay.
The nature of test [3]: Glutathione reactivity at 1 mM in presence of 1 mM glutathione containing PBS and 1 mM EDTA buffer at pH 7.4 assessed as remaining GSH level after 10 seconds by spectrophotometry by Ellman's method. Summed up: (§1)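 Compound (1 mM) incubated with glutathione (1 mM) in PBS + 1 mM EDTA, pH 7.4. At each time point, an aliquot was diluted 1:10 into 4 mg/mL DTNB and absorbance read at 412 nm. Compound blanks included. Free GSH quantified against a 0–1.25 mM GSH standard curve and expressed as % remaining.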
On the technique in general: DTNB colorimetry detects thiols as they appear.

A short description of test [4]: Glutathione reactivity at 1 mM in presence of 1 mM glutathione containing PBS and 1 mM EDTA buffer at pH 7.4 assessed as remaining GSH level after 30 mins by spectrophotometry by Ellman's method. Put shortly:
as §1

Test [5] concerns the target Botulinum neurotoxin type A (Clostridium botulinum) (UniProt P0DPI0). Briefly: Irreversible inhibition of recombinant Clostridium botulinum neurotoxin serotype A light chain assessed as Kinact to KI ratio after 1.5 hrs by SNAPtide FRET based assay.
Test [6] shares this target. Briefly: Time dependent inhibition of recombinant Clostridium botulinum neurotoxin serotype A light chain assessed as Kinact to KI ratio after 1.5 hrs by SNAPtide FRET based assay. Put shortly:
(§2)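 Recombinant 425-residue BoNT/A light chain (18.5 nM) with 5 µM SNAPtide FRET substrate in 40 mM HEPES, 0.1% Triton X-100, pH 7.4. Inhibitor is present with enzyme and substrate, without preincubation, across a range of concentrations.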

The target is the same in test [7]. Briefly: Inhibition of recombinant Clostridium botulinum neurotoxin serotype A light chain assessed as [13C]-labeled 9-mer cleavage product formation at 50 uM using 66-mer substrate after 25 mins by LC-MS method. Summed up: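 Inhibitors at 50 µM with recombinant BoNT/A LC (0.8 nM) and 66-mer substrate (5 µM) in 40 mM HEPES pH 7.4. Cleavage ran 25 min, then quenched with 20% TFA. 9-mer product quantified by LCMS against a 13C-labelled 9-mer internal standard.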

The target in test [8] is T1, Botulinum neurotoxin type A. Description: Competitive inhibition of recombinant Clostridium botulinum neurotoxin serotype A light chain assessed as reduction in benzoquinone-mediated BoNT/A inactivation by SNAPtide FRET based assay.
The target is the same in test [9]. Description: Competitive inhibition of recombinant Clostridium botulinum neurotoxin serotype A light chain assessed as reduction in initial rates of BoNT/A LC activity by SNAPtide FRET based assay. Summed up: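 Recombinant 425-aa BoNT/A LC (18.5 nM) and SNAPtide (5 µM) in 40 mM HEPES + 0.1% Triton X-100, pH 7.4. Cleavage read by fluorescence. Velocities fitted to V = Vcontrol/(1 + [I]/IC50) to give IC50.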

Test [10] deals with Botulinum neurotoxin type A (Clostridium botulinum) (UniProt P0DPI0). Briefly: Time dependent inhibition of recombinant Clostridium botulinum neurotoxin serotype A light chain assessed as Kinact to KI ratio at 200 uM by SNAPtide FRET based assay. Put shortly: as §2
Test [11] is described as follows: Glutathione reactivity at 1 mM in presence of 1 mM glutathione containing PBS and 1 mM EDTA buffer at pH 7.4 assessed as second order rate constant by spectrophotometry by Ellman's method. Put shortly: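 Compound and glutathione (1 mM each) in PBS + 1 mM EDTA, pH 7.4. Free thiol followed over time by 1:10 dilution into 4 mg/mL DTNB, A412, with compound blanks and a GSH standard curve. Second-order kGSH of Michael adduct formation derived from 1/[GSH] − 1 = 2kGSH·t.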

Test [12] can be described thus: Glutathione reactivity at 1 mM in presence of 1 mM glutathione containing PBS and 1 mM EDTA buffer at pH 7.4 assessed as remaining GSH level after 1 hr by spectrophotometry by Ellman's method. Summed up: as §1
The target of test [13] is T1, Botulinum neurotoxin type A. Briefly: Competitive inhibition of Clostridium botulinum neurotoxin serotype A light chain.

The source made the active and inactive calls. No cut-off for these calls is given here.

The term IC50 denotes the concentration that inhibits the measured activity by half. The Ki is the dissociation constant of the complex between target and ligand, obtained from inhibition or displacement. A low value points to a stronger hold on the target.

Sequence of Botulinum neurotoxin type A (Clostridium botulinum) (P0DPI0 2-448 limits assumed): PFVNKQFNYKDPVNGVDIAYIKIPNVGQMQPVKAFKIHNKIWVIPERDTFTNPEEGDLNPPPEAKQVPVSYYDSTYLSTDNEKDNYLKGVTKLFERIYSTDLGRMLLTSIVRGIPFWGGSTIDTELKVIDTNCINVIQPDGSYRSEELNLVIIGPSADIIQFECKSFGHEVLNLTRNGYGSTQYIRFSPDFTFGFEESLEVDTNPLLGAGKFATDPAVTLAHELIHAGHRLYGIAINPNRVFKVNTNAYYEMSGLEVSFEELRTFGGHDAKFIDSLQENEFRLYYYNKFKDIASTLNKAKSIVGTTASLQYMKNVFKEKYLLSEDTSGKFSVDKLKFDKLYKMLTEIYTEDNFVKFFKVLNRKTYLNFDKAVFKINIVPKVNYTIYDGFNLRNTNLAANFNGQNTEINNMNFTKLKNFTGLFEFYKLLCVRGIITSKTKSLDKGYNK
T1 sequence (P0DPI0 2-448 limits assumed): as above

As to `O=C(NCc1ccc(-c2ccccc2)cc1)c1nc[nH]n1`, in test [1] (read-out: IC50), the IC50 came out at 210 µM.
In the case of `Cc1ccc(C2=CC(=O)c3ccccc3C2=O)cc1`, the Ratio in test [2] amounted to 0.91 M⁻¹ s⁻¹.
Turning to `O=C1C=CC(=O)C(Nc2ccccn2)=C1`, the IC50 in test [1] (read-out: IC50) was 97 µM.
Take `COC1=CC(=O)C(c2ccc(C)cc2)=CC1=O`: the inhibition entry in test [2] was “inactive”.
Regarding `COC1=CC(=O)C=C(OC)C1=O`, in test [2], the inhibition entry is “inactive”. In addition, the Activity in test [3] was 45%; in test [4], 0%.
For the molecule `O=C1C=CC(=O)c2ccccc21`, in [2], the Ratio is 2 M⁻¹ s⁻¹. For the same molecule, the Activity in test [3] came out at 47%; in [4], 20%.
`O=C1C=CC(=O)C(c2ccc(I)cc2)=C1`: in [2], the Ratio came to 10 M⁻¹ s⁻¹.
Regarding `O=C1C=CC(=O)C=C1`, the Ratio was determined as 17 M⁻¹ s⁻¹ in test [2], 12.4 M⁻¹ s⁻¹ in [5] and 11.8 M⁻¹ s⁻¹ in test [6]. The Activity in [3] was 24%; in [4], 6%. Besides, the inhibition result in test [7] was “Active”.
In the case of `NCC(=O)Nc1ccc(Oc2ccccc2)cc1`, the IC50 in test [1] (read-out: IC50) was determined as 120 µM; in [8] it was 258 µM; in test [9], 163 µM.
As for `COc1ccc(OC)c(Nc2cccc(C(=O)NCc3ccc(Oc4ccccc4)cc3)n2)c1`, in test [1] (read-out: IC50), the IC50 worked out at 200 µM.
Regarding `COC1=C(c2ccc(C)cc2)C(=O)C=CC1=O`, the Ratio in test [2] came out at 9.5 M⁻¹ s⁻¹. Also, the results for the Activity in test [3] and in [4] were 25% and 19%, respectively.
The matching figures for `CC(=O)Oc1cccc2c1C(=O)C=CC2=O`: 4 M⁻¹ s⁻¹, 51% and 26%.
In the case of `O=C1C=CC(=O)C(CCC(=O)O)=C1`, the Ratio in test [2] was found to be 1.2 M⁻¹ s⁻¹. In addition, the IC50 entry in test [1] is “Not Active”.
`O=C1C=CC(=O)C(Cn2cnc(C(=O)NCc3ccc(-c4ccccc4)cc3)n2)=C1`: in test [1] (read-out: IC50), the IC50 was found to be 2.5 µM.
Turning to `C[C@]12CC[C@@H]3c4ccc(C5=CC(=O)C=CC5=O)cc4CC[C@H]3[C@@H]1CCC2=O`, the Ratio in test [2] is 3.9 M⁻¹ s⁻¹.
On to `O=C1C=CC(=O)c2c(O)cccc21`, for which the Ratio is 5.3 M⁻¹ s⁻¹ in test [2], 3.71 M⁻¹ s⁻¹ in [5] and 3.35 M⁻¹ s⁻¹ in [10]. Moreover, the Activity in [3] was determined as 44%; in [4], 32%.
As for `O=C1C=CC(=O)C(Cl)=C1`, in test [2], the Ratio worked out at 51 M⁻¹ s⁻¹.
The same measure, in the same setting: the figure for `COC1=CC(=O)C=CC1=O` is 4.1 M⁻¹ s⁻¹.
In the case of `O=C1C=CC(=O)c2c(O)ccc(O)c21`, the Ratio in test [2] was 2.2 M⁻¹ s⁻¹. Further, the Activity in [3] came out at 85%; in test [4], 39%; in [12], 26%. Moreover, the K in [11] came to 0.025 min⁻¹.
In the case of `CC1=CC(=O)C=C(C)C1=O`, the inhibition entry in test [2] is “inactive”. The Activity in [3] came to 22%; in test [4], 0%.
In turn, `ONCC12CC3CC(CC(C3)C1)C2` had a Ki in test [13] of 0.46 µM. Moreover, the IC50 in test [8] was determined as 1.5 µM; in test [9] it was 1.6 µM.
In the case of `CC1=CC(=O)C=CC1=O`, in [2], the Ratio was determined as 2.5 M⁻¹ s⁻¹. Moreover, the Activity in [3] came out at 35%; in test [4], 5%.
In the case of `O=C1C=CC(=O)C(CC(=O)O)=C1`, the Ratio in test [2] stood at 0.56 M⁻¹ s⁻¹. In addition, in test [1] (read-out: IC50), the IC50 came out at 9.3 µM.
Take `O=C1C=CC(=O)C(CNCC(=O)Nc2cccc(OCc3ccccc3)c2)=C1`: the IC50 in [1] (read-out: IC50) is 18 µM.
As for `O=C1C=C(Cl)C(=O)C=C1Cl`, the Ratio in [2] was 84 M⁻¹ s⁻¹. Also, the Activity in test [3] and in test [4] was 0% throughout.
For the molecule `COc1ccc(OC)c(Cn2cnc(C(=O)NCc3ccc(-c4ccccc4)cc3)n2)c1`, in [1] (read-out: IC50), the IC50 came to 40 µM.
Still for that read-out and setting: in the case of `NCC(=O)NCc1ccc(-c2ccccc2)cc1` it was 160 µM; in that of `COC(=O)c1cccc(NC2=CC(=O)C=CC2=O)n1`, 14 µM.
Still for that read-out and setting: the figure for `NCC(=O)Nc1cccc(OCc2ccccc2)c1` is 417 µM.
In the case of `O=C1C=CC(=O)C(c2ccccc2)=C1`, the Ratio in test [2] came to 9.7 M⁻¹ s⁻¹. For the same molecule, the Activity stood at 21% in [3] and 8% in test [4].
Take `O=C1C=CC(=O)c2c(OCc3ccccc3)cccc21`: in test [2], the Ratio was found to be 2 M⁻¹ s⁻¹. In addition, the Activity is 57% in test [3] and 39% in test [4].
With `O=C(NCc1ccc(Oc2ccccc2)cc1)c1ccccn1`, the IC50 in test [1] (read-out: IC50) was 570 µM.
`COc1cccc2c1C(=O)C=CC2=O`: the Ratio in test [2] worked out at 0.99 M⁻¹ s⁻¹. Moreover, the Activity in [3] is 80%; in test [4], 27%; in test [12], 14%. In addition, the K in [11] came out at 0.053 min⁻¹.
In the case of `O=C1C=CC(=O)c2cc(O)ccc21`, the Ratio in test [2] was found to be 0.94 M⁻¹ s⁻¹; in [5], 1.17 M⁻¹ s⁻¹. For the same molecule, the Activity worked out at 71% in [3], 32% in [4] and 22% in [12]. Further, in test [11], the K is 0.036 min⁻¹.
`COC1=CC(=O)C(OC)=C(c2ccc(C)cc2)C1=O`: the Ratio in test [2] came to 0.82 M⁻¹ s⁻¹. Moreover, the Activity in test [3] stood at 89%; in test [4], 49%; in test [12] it was 35%. Moreover, the K in test [11] was found to be 0.032 min⁻¹.
On to `CC1=CC(=O)c2ccccc2C1=O`, for which the Ratio in test [2] was 1.1 M⁻¹ s⁻¹.
On to `O=C1C=CC(=O)C(Nc2cccc(C(=O)NCc3ccc(Oc4ccccc4)cc3)n2)=C1`, for which, in test [2], the Ratio was determined as 1.7 M⁻¹ s⁻¹. Besides, the IC50 in test [1] (read-out: IC50) worked out at 2.3 µM.
As for `COc1ccc(OC)c(CNCC(=O)Nc2cccc(OCc3ccccc3)c2)c1`, the IC50 in test [1] (read-out: IC50) was 25 µM.
As to `CC1=CC(=O)C(C(C)C)=CC1=O`, the Ratio in test [2] worked out at 0.38 M⁻¹ s⁻¹.
